Experimental data reported in ChEMBL document CHEMBL1221219, “Selective blockade of 2-arachidonoylglycerol hydrolysis produces cannabinoid behavioral effects” (Nat Chem Biol, 2009).
The source made the active and inactive calls. The calls are words filed in the database; no cut-off is given here.

Key:
Mus musculus [1] = assay: Inhibition of FAAH in C57B1/6J mouse brain membrane at 16 mg/kg, ip after 0.5-24 hrs by competitive activity-based protein profiling method; assay type: functional; conditions: route intraperitoneal
Procedure, shortened: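 Male C57Bl/6J mice (6-8 weeks, 20-26 g) given inhibitor i.p. in 4:1 v/v PEG300:Tween80 at 4 ul g^-1 (4-40 mg kg^-1); vehicle controls. Brain membrane proteomes (1 mg ml^-1 in PBS) labelled with FP-rhodamine (2 μM) for 30 min at room temperature. Readout by SDS-PAGE and in-gel fluorescence scanning, compared with vehicle.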

Mus musculus [2] = assay: Change in oleic acid in intraperitoneally dosed C57B1/6J mouse brain by LC-MS; assay type: functional, organism-based
Procedure, shortened: (§1)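 Male C57Bl/6J mice given 4, 8, 16 or 40 mg kg^-1 i.p. in 4:1 PEG300:Tween80 at 4 μl g^-1, or vehicle, and killed after 4 h. Whole-brain lipids were quantified by LC-MS.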

Mus musculus [3] = assay: Inhibition of BAT5 in C57B1/6J mouse brain membrane at 16 mg/kg, ip after 4 hrs by competitive activity-based protein profiling-MudPIT method; assay type: functional, organism-based; set-up: dose 16 mg/kg
Procedure, shortened: (§2)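 Mice were dosed 16 mg kg^-1 i.p. or vehicle and killed at 4 h. Brain membrane proteomes were labelled with FP-biotin, avidin-enriched, trypsin-digested on bead, analysed by multidimensional LC-MS and identified by SEQUEST.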

Mus musculus [4] = assay: Decrease in arachidonic acid levels in intraperitoneally dosed C57B1/6J mouse brain after 4 hrs by LC-MS; assay type: functional, organism-based; procedure, shortened: as §1
[5] = target: T1, Diacylglycerol lipase-beta (Homo sapiens) (UniProt Q8NCG7); assay: Inhibition of recombinant DAGLbeta expressed in HEK293 cells assessed as hydrolysis of 1-stearoyl-2-arachidonoyl-glycerol to 2-AG at 25 uM after 30 mins by LC-MS method; assay type: cell-based
T1 sequence (whole entry): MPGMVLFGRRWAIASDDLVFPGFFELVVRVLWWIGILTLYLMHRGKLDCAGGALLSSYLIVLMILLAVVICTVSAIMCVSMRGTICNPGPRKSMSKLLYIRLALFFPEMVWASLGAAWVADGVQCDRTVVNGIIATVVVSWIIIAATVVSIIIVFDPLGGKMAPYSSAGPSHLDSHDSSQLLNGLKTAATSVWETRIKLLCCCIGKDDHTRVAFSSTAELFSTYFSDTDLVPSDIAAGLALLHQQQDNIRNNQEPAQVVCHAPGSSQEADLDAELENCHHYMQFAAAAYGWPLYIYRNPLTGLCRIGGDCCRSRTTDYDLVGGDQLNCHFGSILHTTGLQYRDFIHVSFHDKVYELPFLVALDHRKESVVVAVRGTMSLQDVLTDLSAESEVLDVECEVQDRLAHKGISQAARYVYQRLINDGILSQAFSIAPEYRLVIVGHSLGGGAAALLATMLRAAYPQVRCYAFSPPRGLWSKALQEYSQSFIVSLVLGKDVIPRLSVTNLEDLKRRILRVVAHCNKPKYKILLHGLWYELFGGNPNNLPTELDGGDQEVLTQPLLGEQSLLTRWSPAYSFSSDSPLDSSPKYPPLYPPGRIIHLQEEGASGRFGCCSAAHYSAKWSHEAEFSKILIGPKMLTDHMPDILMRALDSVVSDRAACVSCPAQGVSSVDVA

[6] = target: T2, Fatty-acid amide hydrolase 1 (Mus musculus, UniProt O08914); assay: Inhibition of FAAH in C57B1/6J mouse brain membrane after 20 mins by using oleamide as a substrate by LC-MS method; assay type: cell membranes
T2 sequence (O08914 whole entry): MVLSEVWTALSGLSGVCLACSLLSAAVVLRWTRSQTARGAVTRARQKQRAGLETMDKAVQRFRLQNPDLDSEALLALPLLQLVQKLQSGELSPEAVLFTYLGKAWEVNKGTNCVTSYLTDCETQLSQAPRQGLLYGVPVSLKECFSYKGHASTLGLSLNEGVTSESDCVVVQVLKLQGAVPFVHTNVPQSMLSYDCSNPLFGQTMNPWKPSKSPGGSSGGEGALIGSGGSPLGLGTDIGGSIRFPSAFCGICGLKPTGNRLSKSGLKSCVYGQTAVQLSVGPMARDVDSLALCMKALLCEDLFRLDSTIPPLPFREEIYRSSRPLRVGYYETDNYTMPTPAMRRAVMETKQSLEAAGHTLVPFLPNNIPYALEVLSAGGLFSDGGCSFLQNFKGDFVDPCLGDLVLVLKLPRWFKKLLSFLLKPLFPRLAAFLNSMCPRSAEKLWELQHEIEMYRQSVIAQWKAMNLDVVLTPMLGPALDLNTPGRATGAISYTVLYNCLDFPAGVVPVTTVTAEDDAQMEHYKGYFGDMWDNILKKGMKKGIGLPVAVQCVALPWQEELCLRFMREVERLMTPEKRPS
Procedure, shortened: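 Mouse brain membrane proteome pre-incubated with inhibitor for 30 min at 37°C, then oleamide (FAAH substrate) added. Hydrolysis quantified by an LC-MS substrate assay.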

Mus musculus [7] = assay: Inhibition of PAFAH-1Bg in C57B1/6J mouse brain membrane at 16 mg/kg, ip after 4 hrs by competitive activity-based protein profiling-MudPIT method; assay type: functional, organism-based; set-up: dose 16 mg/kg
Procedure, shortened: (§3)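 After i.p. dosing in 4:1 PEG300:Tween80, male C57Bl/6J mice were killed at 4 h. Brain membrane proteomes from treated and vehicle mice were labelled with FP-biotin. Labelled proteins were enriched on avidin, digested on-bead with trypsin and analysed by multidimensional LC-MS. Proteins were identified by SEQUEST, and dosed samples were compared with vehicle.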

Mus musculus [8] = assay: Inhibition of ABHD11 in C57B1/6J mouse brain membrane at 16 mg/kg, ip after 4 hrs by competitive activity-based protein profiling-MudPIT method; assay type: functional, organism-based; set-up: dose 16 mg/kg; procedure, shortened: as §2
[9] = target: Cannabinoid receptor 1 (Homo sapiens) (UniProt P21554); assay: Displacement of [3H]rimonabant from CB1 in cerebellar membrane after 90 mins by liquid scintillation; assay type: cell membranes; conditions: Cerebellum
Mus musculus [10] = assay: Induction of hypothermia in CB1 receptor deficient C57B1/6J mouse at 16 mg/kg, ip; assay type: functional, organism-based; set-up: dose 16 mg/kg
Procedure, shortened: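 Male C57Bl/6J mice, 6-8 weeks, 20-26 g, given 16 mg kg^-1 i.p. in 4:1 v/v PEG300:Tween80 at 4 μl g^-1; vehicle controls received PEG300:Tween80 alone. Cannabinoid effects were scored in the tetrad test.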

Mus musculus [11] = assay: Inhibition of PPME1 in C57B1/6J mouse brain membrane at 16 mg/kg, ip after 4 hrs by competitive activity-based protein profiling-MudPIT method; assay type: functional, organism-based; set-up: dose 16 mg/kg; procedure, shortened: as §3
[12] = target: T3, Fatty-acid amide hydrolase 1 (Mus musculus) (UniProt O08914); conditions: C57B1/6J, Brain, Membrane, 10 uM
T3 sequence (whole entry): T2 sequence (O08914 whole entry)

Mus musculus [13] = assay: Inhibition of MAGL in C57B1/6 mouse nucleus accumbens assessed as increase in interstitial level of 2-AG at 10 mg/kg, ip by following neuronal depolarization by microdialysis; assay type: functional, organism-based; set-up: dose 10 mg/kg
Procedure, shortened: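 Male C57Bl/6 mice received 10 mg kg^-1 i.p. 1 h before neuronal depolarization. 2-AG and AEA were sampled by in vivo microdialysis from the nucleus accumbens.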

Mus musculus [14] = assay: Inhibition of RBBP9 in C57B1/6J mouse brain membrane at 16 mg/kg, ip after 4 hrs by competitive activity-based protein profiling-MudPIT method; assay type: functional, organism-based; set-up: dose 16 mg/kg; procedure, shortened: as §3

Sequence of Cannabinoid receptor 1 (Homo sapiens) (P21554 whole entry): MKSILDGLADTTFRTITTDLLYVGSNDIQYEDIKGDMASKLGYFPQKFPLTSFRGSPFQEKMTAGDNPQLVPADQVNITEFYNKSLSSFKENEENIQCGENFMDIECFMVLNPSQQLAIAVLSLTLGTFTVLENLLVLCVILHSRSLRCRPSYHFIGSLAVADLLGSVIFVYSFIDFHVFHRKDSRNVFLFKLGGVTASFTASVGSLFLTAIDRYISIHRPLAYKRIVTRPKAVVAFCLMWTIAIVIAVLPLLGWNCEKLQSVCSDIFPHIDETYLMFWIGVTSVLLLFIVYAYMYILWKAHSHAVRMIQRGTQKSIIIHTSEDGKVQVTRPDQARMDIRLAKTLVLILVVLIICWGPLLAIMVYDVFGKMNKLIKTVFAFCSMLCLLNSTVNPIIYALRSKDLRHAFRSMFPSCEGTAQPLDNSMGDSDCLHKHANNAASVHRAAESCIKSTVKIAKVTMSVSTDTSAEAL

## O=C(Oc1ccc([N+](=O)[O-])cc1)N1CCC(C(O)(c2ccc3c(c2)OCO3)c2ccc3c(c2)OCO3)CC1
Mus musculus [1]
  inhibition in vivo at 16 mg/kg: 70%
Mus musculus [2]
  Activity: inactive
Mus musculus [3]
  inhibition: inactive
Mus musculus [4]
  Activity: Active
[5]
  inhibition: inactive
[6]
  IC50: 4 µM
Mus musculus [7]
  inhibition: inactive
Mus musculus [8]
  inhibition: inactive
[9]
  Activity: inactive
Mus musculus [10]
  Activity: inactive
Mus musculus [11]
  inhibition: inactive
[12]
  inhibition: Active
Mus musculus [13]
  inhibition: Active
Mus musculus [14]
  inhibition: inactive
